Test results reported in ChEMBL document CHEMBL3588757, “Structure-based design, synthesis and biological testing of piperazine-linked bis-epipodophyllotoxin etoposide analogs” (Bioorg Med Chem, 2015).

Tests used:
Assay type in all cases: functional
T47D [1] = assay: Cytotoxicity against human T47D cells assessed as cell growth at 0.005 uM by SRB assay; settings: read-out: Activity
MDA-MB-468 = assay: Cytotoxicity against human MDA-MB-468 cells assessed as cell growth at 0.005 uM by SRB assay; settings: read-out: Activity
A549 [2] = assay: Cytotoxicity against human A549/ATCC cells assessed as cell growth at 5 uM by SRB assay; settings: read-out: Activity
SF-295 = assay: Cytotoxicity against human SF295 cells assessed as cell growth at 0.05 uM by SRB assay; settings: read-out: Activity
IGROV-1 = assay: Cytotoxicity against human IGROV1 cells assessed as cell growth at 0.05 uM by SRB assay; settings: read-out: Activity
Outline: (§1)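 Measured in the NCI-60 human tumour cell line panel using five-dose testing. Growth was recorded at each dose for each cell line, and a GI50 was derived for each line.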

RXF 393 = assay: Cytotoxicity against human RXF393 cells assessed as cell growth at 50 uM by SRB assay; settings: read-out: Activity
MDA-MB-435 [3] = assay: Cytotoxicity against human MDA-MB-435 cells by SRB assay
Outline: (§2)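 NCI-60 panel screen; 5-dose testing giving GI50 per cell line, plus a single 10 µM one-dose test. Method details not given beyond the NCI screen.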

OVCAR-4 [4] = assay: Cytotoxicity against human OVCAR4 cells assessed as cell growth at 0.5 uM by SRB assay; settings: read-out: Activity
HOP-92 [5] = assay: Cytotoxicity against human HOP92 cells assessed as cell growth at 50 uM by SRB assay; settings: read-out: Activity; outline: as §1
M14 = assay: Cytotoxicity against human M14 cells assessed as cell growth at 5 uM by SRB assay; settings: read-out: Activity
KM12 = assay: Cytotoxicity against human KM12 cells assessed as cell growth at 5 uM by SRB assay; settings: read-out: Activity
HCT-116 [6] = assay: Cytotoxicity against human HCT116 cells assessed as cell growth at 0.5 uM by SRB assay; settings: read-out: Activity; outline: as §1
SR [7] = assay: Cytotoxicity against human SR cells assessed as cell growth at 50 uM by SRB assay; settings: read-out: Activity
T47D [8] = assay: Cytotoxicity against human T47D cells assessed as cell growth at 5 uM by SRB assay; settings: read-out: Activity
HCT-116 [9] = assay: Cytotoxicity against human HCT116 cells assessed as cell growth at 5 uM by SRB assay; settings: read-out: Activity; outline: as §1
SW-620 [10] = assay: Cytotoxicity against human SW620 cells assessed as cell growth at 0.5 uM by SRB assay; settings: read-out: Activity
HL-60(TB) = assay: Cytotoxicity against human HL-60(TB) cells by SRB assay; outline: as §1
SN12C = assay: Cytotoxicity against human SN12C cells assessed as cell growth at 5 uM by SRB assay; settings: read-out: Activity
NCI-H522 = assay: Cytotoxicity against human NCI-H522 cells by SRB assay; outline: as §2
SK-OV-3 = assay: Cytotoxicity against human SKOV3 cells assessed as cell growth at 5 uM by SRB assay; settings: read-out: Activity
T47D [11] = assay: Cytotoxicity against human T47D cells assessed as cell growth at 0.05 uM by SRB assay; settings: read-out: Activity
CAKI-1 = assay: Cytotoxicity against human Caki1 cells assessed as cell growth at 5 uM by SRB assay; settings: read-out: Activity
RPMI-8226 = assay: Cytotoxicity against human RPMI8226 cells assessed as cell growth at 5 uM by SRB assay; settings: read-out: Activity
OVCAR-4 [12] = assay: Cytotoxicity against human OVCAR4 cells by SRB assay; outline: as §2
SR [13] = assay: Cytotoxicity against human SR cells assessed as cell growth at 0.5 uM by SRB assay; settings: read-out: Activity
HOP-92 [14] = assay: Cytotoxicity against human HOP92 cells assessed as cell growth at 0.005 uM by SRB assay; settings: read-out: Activity; outline: as §1
SF-539 = assay: Cytotoxicity against human SF539 cells by SRB assay; outline: as §2
SR [15] = assay: Cytotoxicity against human SR cells by SRB assay; outline: as §2
MDA-MB-435 [16] = assay: Cytotoxicity against human MDA-MB-435 cells assessed as cell growth at 0.5 uM by SRB assay; settings: read-out: Activity
PC-3 = assay: Cytotoxicity against human PC3 cells assessed as cell growth at 0.5 uM by SRB assay; settings: read-out: Activity
SK-MEL-28 = assay: Cytotoxicity against human SK-MEL-28 cells assessed as cell growth at 0.005 uM by SRB assay; settings: read-out: Activity
786-0 = assay: Cytotoxicity against human 786-0 cells assessed as cell growth at 50 uM by SRB assay; settings: read-out: Activity
SF-268 [17] = assay: Cytotoxicity against human SF268 cells by SRB assay; outline: as §2
A549 [18] = assay: Cytotoxicity against human A549/ATCC cells assessed as cell growth at 50 uM by SRB assay; settings: read-out: Activity
OVCAR-8 = assay: Cytotoxicity against human OVCAR8 cells assessed as cell growth at 5 uM by SRB assay; settings: read-out: Activity
SW-620 [19] = assay: Cytotoxicity against human SW620 cells assessed as cell growth at 0.005 uM by SRB assay; settings: read-out: Activity
HCC 2998 = assay: Cytotoxicity against human HCC2998 cells assessed as cell growth at 0.05 uM by SRB assay; settings: read-out: Activity; outline: as §1
UO-31 = assay: Cytotoxicity against human UO31 cells assessed as cell growth at 0.5 uM by SRB assay; settings: read-out: Activity
SF-268 [20] = assay: Cytotoxicity against human SF268 cells assessed as cell growth at 5 uM by SRB assay; settings: read-out: Activity
UACC-62 = assay: Cytotoxicity against human UACC62 cells assessed as cell growth at 0.05 uM by SRB assay; settings: read-out: Activity
A549 [21] = assay: Cytotoxicity against human A549/ATCC cells assessed as cell growth at 0.005 uM by SRB assay; settings: read-out: Activity
[22] = Cytotoxicity against human NCI-ADR-RES cells assessed as cell growth at 0.05 uM by SRB assay; settings: read-out: Activity
COLO 205 = assay: Cytotoxicity against human COLO205 cells assessed as cell growth at 0.05 uM by SRB assay; settings: read-out: Activity
[23] = read-out: LC50 (the source's name)
[24] = read-out: pLC50 (the source's name) (converted)

In the case of `COc1cc([C@@H]2c3cc4c(cc3[C@@H](NC(=O)CN3CCN(CCCCCCN5CCN(CC(=O)N[C@@H]6c7cc8c(cc7[C@@H](c7cc(OC)c(O)c(OC)c7)[C@H]7C(=O)OC[C@@H]76)OCO8)CC5)CC3)[C@H]3COC(=O)[C@H]23)OCO4)cc(OC)c1O`, the growth at 0.005 µM (T47D [1]) is reported as 97%, the growth at 0.005 µM (MDA-MB-468) is reported as 91% and the growth at 5 µM (A549 [2]) is reported as 35%. For the same compound, the growth at 0.05 µM (SF-295) was 93%, the growth at 0.05 µM (IGROV-1) was 105% and the growth at 50 µM (RXF 393) was 7%. It also gave a GI50 (MDA-MB-435 [3]; read-out: GI50) of 7.52 µM, a CC50 (MDA-MB-435 [3]; [23]) greater than 50 µM and a TGI (MDA-MB-435 [3]; read-out: TGI) greater than 50 µM. For the same compound, the GI50 (MDA-MB-435 [3]; read-out: pGI50 (converted)) was 7.59 µM, the CC50 (MDA-MB-435 [3]; [24]) was greater than 50.1 µM and the TGI (MDA-MB-435 [3]; read-out: pTGI (converted)) was greater than 50.1 µM. For the same compound, the growth at 0.5 µM (OVCAR-4 [4]) was 90%, the growth at 50 µM (HOP-92 [5]) was 14% and the growth at 5 µM (M14) was 35%. It also gave a growth at 5 µM (KM12) of 46%, a growth at 0.5 µM (HCT-116 [6]) of 60% and a growth at 50 µM (SR [7]) of 1%. For the same compound, the growth at 5 µM (T47D [8]) was 31%, the growth at 5 µM (HCT-116 [9]) was 40% and the growth at 0.5 µM (SW-620 [10]) was 63%. For the same compound, the GI50 (HL-60(TB); read-out: GI50) was 0.772 µM, the CC50 (HL-60(TB); [23]) was greater than 50 µM and the TGI (HL-60(TB); read-out: TGI) was 33.8 µM. The GI50 (HL-60(TB); read-out: pGI50 (converted)) was 0.776 µM, the CC50 (HL-60(TB); [24]) was greater than 50.1 µM and the TGI (HL-60(TB); read-out: pTGI (converted)) was 33.9 µM. The growth at 5 µM (SN12C) was 11%, the GI50 (NCI-H522; read-out: GI50) was 5.13 µM and the CC50 (NCI-H522; [23]) was greater than 50 µM. For the same compound, the TGI (NCI-H522; read-out: TGI) was 28.8 µM, the GI50 (NCI-H522; read-out: pGI50 (converted)) was 5.13 µM and the CC50 (NCI-H522; [24]) was greater than 50.1 µM. It also gave a TGI (NCI-H522; read-out: pTGI (converted)) of 28.8 µM, a growth at 5 µM (SK-OV-3) of 44% and a growth at 0.05 µM (T47D [11]) of 90%. The growth at 5 µM (CAKI-1) was 80%, the growth at 5 µM (RPMI-8226) was -1% and the GI50 (OVCAR-4 [12]; read-out: GI50) was 10.5 µM. The CC50 (OVCAR-4 [12]; [23]) was greater than 50 µM, the TGI (OVCAR-4 [12]; read-out: TGI) was greater than 50 µM and the GI50 (OVCAR-4 [12]; read-out: pGI50 (converted)) was 10.5 µM. The CC50 (OVCAR-4 [12]; [24]) was greater than 50.1 µM, the TGI (OVCAR-4 [12]; read-out: pTGI (converted)) was greater than 50.1 µM and the growth at 0.5 µM (SR [13]) was 22%. The growth at 0.005 µM (HOP-92 [14]) was 88%, the GI50 (SF-539; read-out: GI50) was 0.898 µM and the CC50 (SF-539; [23]) was greater than 50 µM. The TGI (SF-539; read-out: TGI) was 3.57 µM, the GI50 (SF-539; read-out: pGI50 (converted)) was 0.891 µM and the CC50 (SF-539; [24]) was greater than 50.1 µM. For the same compound, the TGI (SF-539; read-out: pTGI (converted)) was 3.55 µM, the GI50 (SR [15]; read-out: GI50) was 0.106 µM and the CC50 (SR [15]; [23]) was greater than 50 µM. For the same compound, the TGI (SR [15]; read-out: TGI) was greater than 50 µM, the GI50 (SR [15]; read-out: pGI50 (converted)) was 0.105 µM and the CC50 (SR [15]; [24]) was greater than 50.1 µM. It also gave a TGI (SR [15]; read-out: pTGI (converted)) greater than 50.1 µM, a growth at 0.5 µM (MDA-MB-435 [16]) of 84% and a growth at 0.5 µM (PC-3) of 80%. For the same compound, the growth at 0.005 µM (SK-MEL-28) was 100%, the growth at 50 µM (786-0) was -10% and the GI50 (SF-268 [17]; read-out: GI50) was 1.38 µM. For the same compound, the CC50 (SF-268 [17]; [23]) was greater than 50 µM, the TGI (SF-268 [17]; read-out: TGI) was greater than 50 µM and the GI50 (SF-268 [17]; read-out: pGI50 (converted)) was 1.38 µM. The CC50 (SF-268 [17]; [24]) was greater than 50.1 µM, the TGI (SF-268 [17]; read-out: pTGI (converted)) was greater than 50.1 µM and the growth at 50 µM (A549 [18]) was -37%. The growth at 5 µM (OVCAR-8) was 92%, the growth at 0.005 µM (SW-620 [19]) was 97% and the growth at 0.05 µM (HCC 2998) was 104%. For the same compound, the growth at 0.5 µM (UO-31) was 92%, the growth at 5 µM (SF-268 [20]) was 20% and the growth at 0.05 µM (UACC-62) was 90%. The growth at 0.005 µM (A549 [21]) was 99%, the growth at 0.05 µM [22] was 103% and the growth at 0.05 µM (COLO 205) was 99%.
